This is an account of results in ChEMBL document CHEMBL4330098, “Identification of peptidomimetics as novel chemical probes modulating fibroblast growth factor 14 (FGF14) and voltage-gated sodium channel 1.6 (Nav1.6) protein-protein interactions” (Bioorg Med Chem Lett, 2019).

Activity calls are given as the source filed them. No cut-off for these calls is given here. Residues, ends and D or L forms follow the SMILES beside them. *: point of attachment. Fmoc = O=C(OCC1c2ccccc2-c2ccccc21)*; Cbz = O=C(OCc1ccccc1)*; Boc = CC(C)(C)OC(=O)*; Bz = O=C(c1ccccc1)*

Holding throughout (type): cell-based
The target of data set [1] is Luciferin 4-monooxygenase (Photinus pyralis) (UniProt P08659). The data set is described as follows: Effect on firefly luciferase activity expressed in HEK293 cells at 50 uM by luminescence assay. The method in brief:
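HEK293 cells transiently transfected with full-length Photinus (firefly) luciferase. Compounds dissolved in DMSO and diluted in medium to 50 μM final in 0.5% DMSO. Luminescence expressed as % of maximal, relative to 0.5% DMSO vehicle.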

The target of data set [2] is T1, Fibroblast growth factor 14/SCN8A (Homo sapiens) (UniProt Q9UQD0+Q92915). In words: Inhibition of Cluc-FGF14 (unknown origin)/CD4-Nav1.6-Nluc (unknown origin) protein-protein interaction using FGF14/NAV1.6 using HEK293 cells expressing FGF14/Nav1.6 by split luciferase complementation assay. The method in brief:
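Split-luciferase complementation in HEK293 cells expressing Cluc-FGF14 and CD4-Nav1.6-Nluc. Five-point dose response at 1, 10, 25, 50 and 100 μM.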

For another data set, the system named is HEK293. The data set is described as follows: Cytotoxicity against HEK293 cells assessed as reduction in cell viability at 50 uM by LDH release assay. As to conditions: human, hek293, 50 µM. The method in brief:
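LDH release cytotoxicity assay in HEK293 cells, compounds given at 50 μM final. Read-out is % cytotoxicity. Data are mean ± S.E.M.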

The target in data set [3] is Sodium channel protein type 8 subunit alpha (Homo sapiens) (UniProt Q9UQD0). In words: Inhibition of Nav1.6 (unknown origin) expressed in HEK293 cells assessed as V1/2 of steady-state of inactivation at 10 uM after 1 hr at -70 mV holding potential by whole cell patch clamp method (reference value: […]).
For data set [4] the target is unchanged. In words: Inhibition of Nav1.6 (unknown origin) expressed in HEK293 cells assessed as activation constant at 10 uM after 1 hr at -70 mV holding potential by whole cell patch clamp method (reference value: 3.4 +/- 0.2 mV).
Data set [5] has the same target. The data set is described as follows: Inhibition of Nav1.6 (unknown origin) expressed in HEK293 cells assessed as inactivation time constant at 10 uM after 1 hr at -70 mV holding potential by whole cell patch clamp method (reference value: 2.04 +/- 0.3 milliseconds).
Data set [6] addresses T1, Fibroblast growth factor 14/SCN8A (Homo sapiens). The data set is described as follows: Modulation of Cluc-FGF14 (unknown origin)/CD4-Nav1.6-Nluc (unknown origin) protein-protein interaction using FGF14/NAV1.6 using HEK293 cells expressing FGF14/Nav1.6 assessed as luminescent response at 50 uM by split luciferase complementation assay relative to control. The method in brief: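 Split-luciferase complementation in HEK293 cells co-transfected with Cluc-FGF14 and CD4-Nav1.6-Nluc plasmids. Compounds in DMSO, diluted in medium to 50 μM final, 0.5% DMSO. Luminescence reported as % maximal vs 0.5% DMSO vehicle.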

T1 sequence (Q92915 whole entry, looked up): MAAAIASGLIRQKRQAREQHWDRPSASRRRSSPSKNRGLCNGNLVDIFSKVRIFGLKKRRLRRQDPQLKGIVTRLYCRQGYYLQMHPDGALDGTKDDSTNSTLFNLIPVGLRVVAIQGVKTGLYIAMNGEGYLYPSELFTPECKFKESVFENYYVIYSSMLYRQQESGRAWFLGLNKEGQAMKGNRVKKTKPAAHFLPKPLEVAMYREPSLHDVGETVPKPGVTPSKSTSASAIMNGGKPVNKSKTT
T1 sequence (Q9UQD0 whole entry, looked up): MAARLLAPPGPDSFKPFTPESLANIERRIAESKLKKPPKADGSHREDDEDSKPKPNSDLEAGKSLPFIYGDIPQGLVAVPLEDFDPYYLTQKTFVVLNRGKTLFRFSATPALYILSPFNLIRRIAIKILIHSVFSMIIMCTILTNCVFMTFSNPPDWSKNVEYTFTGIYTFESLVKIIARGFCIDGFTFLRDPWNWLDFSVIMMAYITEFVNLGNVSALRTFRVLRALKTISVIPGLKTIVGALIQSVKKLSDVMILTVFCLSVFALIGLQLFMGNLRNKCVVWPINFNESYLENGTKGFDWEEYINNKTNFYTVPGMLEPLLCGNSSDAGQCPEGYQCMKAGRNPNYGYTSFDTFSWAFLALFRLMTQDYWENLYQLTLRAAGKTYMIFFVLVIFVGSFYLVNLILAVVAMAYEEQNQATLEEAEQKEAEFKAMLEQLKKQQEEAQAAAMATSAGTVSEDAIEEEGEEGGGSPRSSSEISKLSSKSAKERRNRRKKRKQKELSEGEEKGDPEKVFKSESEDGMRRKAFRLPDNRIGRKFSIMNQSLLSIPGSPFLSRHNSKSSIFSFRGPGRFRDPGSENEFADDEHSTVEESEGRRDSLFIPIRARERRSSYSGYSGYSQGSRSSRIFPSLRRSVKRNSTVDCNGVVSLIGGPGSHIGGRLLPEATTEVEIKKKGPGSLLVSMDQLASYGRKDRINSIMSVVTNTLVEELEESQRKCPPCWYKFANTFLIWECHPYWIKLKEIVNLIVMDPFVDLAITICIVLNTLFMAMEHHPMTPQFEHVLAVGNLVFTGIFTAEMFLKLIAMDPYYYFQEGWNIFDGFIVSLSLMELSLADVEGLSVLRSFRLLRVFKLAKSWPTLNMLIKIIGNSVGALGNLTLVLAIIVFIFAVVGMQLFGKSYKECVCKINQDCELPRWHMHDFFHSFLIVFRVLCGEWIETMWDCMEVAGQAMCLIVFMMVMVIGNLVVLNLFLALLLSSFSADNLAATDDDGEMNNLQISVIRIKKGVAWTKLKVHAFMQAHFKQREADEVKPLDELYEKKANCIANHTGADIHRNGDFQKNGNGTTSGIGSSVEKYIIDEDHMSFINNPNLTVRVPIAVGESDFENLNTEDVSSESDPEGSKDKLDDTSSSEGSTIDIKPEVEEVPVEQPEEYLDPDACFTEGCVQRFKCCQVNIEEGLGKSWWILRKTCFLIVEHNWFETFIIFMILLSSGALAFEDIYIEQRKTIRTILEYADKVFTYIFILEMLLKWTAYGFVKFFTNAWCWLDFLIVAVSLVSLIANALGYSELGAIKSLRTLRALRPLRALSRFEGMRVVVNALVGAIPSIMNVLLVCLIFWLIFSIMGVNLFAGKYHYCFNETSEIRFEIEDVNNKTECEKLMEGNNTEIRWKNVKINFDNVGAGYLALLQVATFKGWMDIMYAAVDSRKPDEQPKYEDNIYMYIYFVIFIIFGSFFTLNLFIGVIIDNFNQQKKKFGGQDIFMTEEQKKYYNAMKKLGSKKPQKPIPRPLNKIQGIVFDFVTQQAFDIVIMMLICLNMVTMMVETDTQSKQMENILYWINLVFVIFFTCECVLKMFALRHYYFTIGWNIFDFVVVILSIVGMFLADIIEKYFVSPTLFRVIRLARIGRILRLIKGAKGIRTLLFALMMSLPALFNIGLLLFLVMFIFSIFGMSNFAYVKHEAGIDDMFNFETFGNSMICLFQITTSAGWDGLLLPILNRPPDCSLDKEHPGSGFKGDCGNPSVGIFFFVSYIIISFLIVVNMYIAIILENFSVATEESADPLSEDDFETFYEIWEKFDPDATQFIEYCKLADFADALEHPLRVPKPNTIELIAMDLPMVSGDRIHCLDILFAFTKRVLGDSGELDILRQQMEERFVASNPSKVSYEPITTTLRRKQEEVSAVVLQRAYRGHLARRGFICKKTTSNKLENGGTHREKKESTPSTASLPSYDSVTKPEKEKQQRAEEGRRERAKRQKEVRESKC
Sodium channel protein type 8 subunit alpha (Homo sapiens), sequence (Q9UQD0 whole entry, looked up): as above
Luciferin 4-monooxygenase (Photinus pyralis), sequence (P08659 whole entry): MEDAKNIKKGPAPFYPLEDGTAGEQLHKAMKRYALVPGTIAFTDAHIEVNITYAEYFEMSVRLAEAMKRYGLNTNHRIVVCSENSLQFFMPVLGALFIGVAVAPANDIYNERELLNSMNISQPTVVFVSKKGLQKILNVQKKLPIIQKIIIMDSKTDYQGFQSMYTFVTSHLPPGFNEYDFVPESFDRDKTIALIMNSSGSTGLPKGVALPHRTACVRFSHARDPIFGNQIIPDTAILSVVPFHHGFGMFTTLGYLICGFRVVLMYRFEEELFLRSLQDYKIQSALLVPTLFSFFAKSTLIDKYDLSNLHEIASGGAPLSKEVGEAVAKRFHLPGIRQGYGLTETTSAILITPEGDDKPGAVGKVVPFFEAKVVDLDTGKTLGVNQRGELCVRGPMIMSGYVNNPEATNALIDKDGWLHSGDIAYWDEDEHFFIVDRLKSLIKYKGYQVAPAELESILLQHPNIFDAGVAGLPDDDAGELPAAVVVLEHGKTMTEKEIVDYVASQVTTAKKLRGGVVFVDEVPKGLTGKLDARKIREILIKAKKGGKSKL

Take `CC(C)C[C@H](NC(=O)[C@H](Cc1ccccc1)NC(=O)OCc1ccccc1)C(=O)N1CCC[C@H]1C(=O)N[C@@H](CCCCNC(=O)OC(C)(C)C)C(N)=O` (Cbz-FLPK(Boc)-NH2): the result in data set [1] was inactive.
On the same count and under the same terms, next, `CC(=O)N1CCC[C@H]1C(=O)N[C@@H](CC(C)C)C(=O)N[C@@H](CCCCNC(=O)OC(C)(C)C)C(N)=O` (Ac-Pro-Leu-Lys(Boc)-NH2): “inactive”.
In the case of `CC(C)C[C@H](NC(=O)[C@H](Cc1ccccc1)NC(=O)c1ccccc1)C(=O)N1CCC[C@H]1C(=O)N[C@@H](CCCCNC(=O)OC(C)(C)C)C(N)=O` (Bz-FLPK(Boc)-NH2), the result in data set [1] was inactive. In addition, the inhibition entry in data set [2] is “Dose-dependent effect”. Also, the Activity result with HEK293 is recorded as “Non-Toxic”.
Consider `COC(=O)[C@H](CCCCNC(=O)OCC1c2ccccc2-c2ccccc21)NC(=O)[C@@H]1CCCN1C(=O)[C@H](CC(C)C)NC(=O)[C@H](Cc1ccccc1)NC(C)=O` (Ac-FLPK(Fmoc)-OMe), for which the result in data set [1] was inactive. Further, in data set [2], the inhibition entry was “Dose-dependent effect”. In data set [3], the V1/2 is -57.7 mV. The Kact in data set [4] worked out at 3.9 mV. Further, the Activity result in the data set with HEK293 is given as “Non-Toxic”. For the same molecule, the TIME in data set [5] was 5.69e-07 h.
On to `CC(C)C[C@H](N)C(=O)N1CCC[C@H]1C(=O)N[C@@H](CCCCN)C(N)=O` (H-Leu-Pro-Lys-NH2), for which the outcome in data set [1] was inactive. In addition, the Activity entry with HEK293 was “Non-Toxic”; in data set [6], 142%.
Take `COC(=O)[C@H](CCCCNC(=O)OCC1c2ccccc2-c2ccccc21)NC(=O)[C@@H]1CCCN1C(=O)[C@H](CC(C)C)NC(=O)[C@@H](N)Cc1ccccc1` (H-FLPK(Fmoc)-OMe): in data set [1], the outcome was inactive. The Activity in data set [6] worked out at 124%.
